A short description of data set [1]: Metabolism after 30 min of incubation with human liver microsomes in the absence of cofactor […] (2.0 mM) at a concentration of 25 uM. To be noted: read-out: Metabolism. The class given is ADME. The gist of the method: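 Compound incubated for 30 min with human liver microsomes (1.0 mg/mL), with or without NADPH. An aliquot was precipitated with acetonitrile, then analysed by reverse-phase HPLC at rt using a gradient of CH3CN/CH3OH/0.01% TFA (pH 3.5 adjusted with NEt3), from 5:20:75 to 60:20:20 over 20 min, held 10 min, 1.0 mL/min. Result expressed as % metabolism.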

A short description of data set [2]: Metabolism after 30 min of incubation with human liver microsomes in the presence of cofactor […] (2.0 mM) at a concentration of 25 uM. The settings on record: read-out: Metabolism. In kind it is ADME. In general terms: Microsomes from liver hold many membrane-bound enzymes, among them those of drug oxidation.
For data set [3], the system named is HeLa. The data set is described as follows: Cytotoxicity against uninfected H1HeLa cells. The class given is functional. The settings on record: Homo sapiens.
Data set [4] concerns HeLa. In words: Anti viral activity against human rhinovirus (HRV) in H1HeLa cells. The class given is functional, cell-based.
For the next data set, the system named is Human rhinovirus sp. In words: Enzyme inhibition against Human Rhinovirus 3C protease was determined. In kind it is functional.

Some results are limits rather than exact numbers.

Regarding `CCOC(=O)/C=C/[C@H](C[C@@H]1CCNC1=O)NC(=O)[C@H](Cc1ccc(F)cc1)NC(=O)[C@@H](NC(=O)c1cc(C)on1)C(C)C`, the figures for the metabolised at 0.5 h, 25 µM in data set [1] and in data set [2] were 7% and 22%, respectively. For the same molecule, the cytotoxic concentration (CC50) (as a rule, the concentration giving 50% cytotoxicity) with HeLa [3] was > 100000 nM. Besides, the EC50 (commonly the concentration that produces a half-maximal response) in the data set with HeLa [4] turned out to be 10 nM. The “K obs / 1” value with Human rhinovirus sp. amounted to 1500000 M⁻¹ s⁻¹.
As for `CCOC(=O)/C=C/[C@H](CCC(N)=O)NC(=O)[C@@H](CC(=O)[C@@H](NC(=O)SC1CCCC1)C(C)C)Cc1ccc(F)cc1`, the 50% cytotoxic concentration (CC50) in the data set with HeLa [3] was > 100000 nM. The molecule further gave a 50% effective concentration (EC50) in the data set on HeLa [4] of 20 nM. Also, the “K obs / 1” value with Human rhinovirus sp. was found to be 293000 M⁻¹ s⁻¹.
For `CCOC(=O)/C=C/[C@H](CCC(N)=O)NC(=O)[C@H](Cc1ccc(F)cc1)NC(=O)[C@@H](NC(=O)SC1CCCC1)C(C)C`, the cytotoxic concentration (CC50) with HeLa [3] was > 100000 nM. A half-maximal response in the data set on HeLa [4] (EC50) required 190 nM. The “K obs / 1” value with Human rhinovirus sp. came to 59900 M⁻¹ s⁻¹.
`CCOC(=O)/C=C/[C@H](C[C@@H]1CCNC1=O)NC(=O)[C@H](Cc1ccc(F)cc1)OC(=O)[C@@H](NC(=O)c1cc(C)on1)C(C)C`: the metabolised at 0.5 h, 25 µM in data set [1] turned out to be 44%; in data set [2], 67%. Also, the CC50 with HeLa [3] is > 100000 nM. The molecule further showed a concentration giving a half-maximal response (EC50) in the data set with HeLa [4] of 7 nM. Moreover, the “K obs / 1” value with Human rhinovirus sp. came to 270000 M⁻¹ s⁻¹.
On to `CCOC(=O)/C=C/[C@H](C[C@@H]1CCNC1=O)NC(=O)[C@@H](CC(=O)[C@@H](NC(=O)c1cc(C)on1)C(C)C)Cc1ccc(F)cc1` [RUPINTRIVIR], for which the figures for the metabolised at 0.5 h, 25 µM in data set [1] and in data set [2] were 27% and 50%, respectively. In addition, the 50% cytotoxic concentration (CC50) in the data set on HeLa [3] was > 100000 nM. The EC50 in the data set on HeLa [4] was 5 nM. Also, the “K obs / 1” value in the data set with Human rhinovirus sp. was determined as 1090000 M⁻¹ s⁻¹.
For the molecule `CCOC(=O)/C=C/[C@H](CCC(N)=O)NC(=O)[C@@H](CC(=O)[C@@H](NC(=O)c1cc(C)on1)C(C)C)Cc1ccc(F)cc1`, in the data set on HeLa [3], the CC50 is > 100000 nM. For the same molecule, a half-maximal response in the data set on HeLa [4] (EC50) required 100 nM. Also, the “K obs / 1” value with Human rhinovirus sp. amounted to 240000 M⁻¹ s⁻¹.
For the molecule `CCOC(=O)/C=C/[C@H](CCC(N)=O)NC(=O)[C@H](Cc1ccc(F)cc1)OC(=O)[C@@H](NC(=O)SC1CCCC1)C(C)C`, in the data set on HeLa [3], the CC50 is > 10000 nM. The EC50 in the data set with HeLa [4] turned out to be 1000 nM. Further, the “K obs / 1” value with Human rhinovirus sp. is 99800 M⁻¹ s⁻¹.
Taken in the same sequence, the figures for `CCOC(=O)/C=C/[C@H](CCC(N)=O)NC(=O)[C@H](Cc1ccc(F)cc1)NC(=O)[C@@H](NC(=O)c1cc(C)on1)C(C)C` were > 100000 nM, 420 nM and 248000 M⁻¹ s⁻¹.
On to `CCOC(=O)/C=C/[C@H](CCC(N)=O)NC(=O)[C@H](Cc1ccc(F)cc1)OC(=O)[C@@H](NC(=O)c1cc(C)on1)C(C)C`, for which the cytotoxic concentration (CC50) in the data set on HeLa [3] is > 10000 nM. For the same molecule, in the data set on HeLa [4], it took 100 nM to reach a half-maximal effect (EC50). Besides, in the data set on Human rhinovirus sp., the “K obs / 1” value was 68400 M⁻¹ s⁻¹.

The values above are taken from ChEMBL document CHEMBL1133803, “Design and synthesis of irreversible depsipeptidyl human rhinovirus 3C protease inhibitors” (Bioorg Med Chem Lett, 2001).
